In ChEMBL document CHEMBL5236623, “Designing Selective Drug-like Molecular Glues for the Glucocorticoid Receptor/14-3-3 Protein-Protein Interaction” (J Med Chem, 2022):
Calls of active or inactive are those of the source. The rule behind the calls is not given here.

How the values were obtained:
Homo sapiens [1] = species on record: Homo sapiens; experiment: Stabilization of fluorescently-labeled human GR_pT524 peptide/human 14-3-3 zeta expressed in Escherichia coli BL21 (DE3)STAR competent cells protein-protein interaction assessed as increase in FP signal of 14-3-3/phosphopeptide complex incubated for 1 hr by Fluorescence polarization assay
How it was run: (§1)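 14-3-3ζ/phosphopeptide fluorescence polarization assay run as a concentration-response. EC1.2 is the compound concentration (μM) giving a 20% rise in FP signal of the 14-3-3/phosphopeptide complex, read from the curve. Triplicate, three independent experiments, errors as standard deviation.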

Homo sapiens [2] = species on record: Homo sapiens; experiment: Stabilization of human GR_pT524 peptide/6His-tagged human 14-3-3 zeta protein-protein interaction at 1 mM by surface plasmon resonance analysis
Homo sapiens [3] = species on record: Homo sapiens; experiment: (§2) Stabilization of fluorescently-labeled human GR_pT524 peptide/human 14-3-3 zeta expressed in Escherichia coli BL21 (DE3)STAR competent cells protein-protein interaction assessed as fold increase in FP signal of 14-3-3/phosphopeptide complex at […] incubated for 1 hr by Fluorescence polarization assay relative to DMSO
Homo sapiens [4] = species on record: Homo sapiens; experiment: Stabilization of fluorescently-labeled human ER_pT594 peptide/human 14-3-3 zeta expressed in Escherichia coli BL21 (DE3)STAR competent cells protein-protein interaction assessed as increase in FP signal of 14-3-3/phosphopeptide complex at […] incubated for 1 hr by Fluorescence polarization assay
Homo sapiens [5] = species on record: Homo sapiens; experiment: Stabilization of fluorescently-labeled human GR_pT524 peptide/human 14-3-3 zeta expressed in Escherichia coli BL21 (DE3)STAR competent cells protein-protein interaction assessed as increase in FP signal of 14-3-3/phosphopeptide complex at […] incubated for 1 hr by Fluorescence polarization assay
Homo sapiens [6] = species on record: Homo sapiens; experiment: as §2, with “ER_pT594” for “GR_pT524”
Homo sapiens [7] = species on record: Homo sapiens; experiment: Stabilization of fluorescently-labeled human ER_pT594 peptide/human 14-3-3 zeta expressed in Escherichia coli BL21 (DE3)STAR competent cells protein-protein interaction assessed as increase in FP signal of 14-3-3/phosphopeptide complex incubated for 1 hr by Fluorescence polarization assay; how it was run: as §1
[8] = molecular target: T1, Glucocorticoid receptor (Homo sapiens) (UniProt P04150); experiment: Displacement of [3H]dexamethasone from human glucocorticoid receptor by scintillation based radioligand binding assay
T1 sequence (whole entry): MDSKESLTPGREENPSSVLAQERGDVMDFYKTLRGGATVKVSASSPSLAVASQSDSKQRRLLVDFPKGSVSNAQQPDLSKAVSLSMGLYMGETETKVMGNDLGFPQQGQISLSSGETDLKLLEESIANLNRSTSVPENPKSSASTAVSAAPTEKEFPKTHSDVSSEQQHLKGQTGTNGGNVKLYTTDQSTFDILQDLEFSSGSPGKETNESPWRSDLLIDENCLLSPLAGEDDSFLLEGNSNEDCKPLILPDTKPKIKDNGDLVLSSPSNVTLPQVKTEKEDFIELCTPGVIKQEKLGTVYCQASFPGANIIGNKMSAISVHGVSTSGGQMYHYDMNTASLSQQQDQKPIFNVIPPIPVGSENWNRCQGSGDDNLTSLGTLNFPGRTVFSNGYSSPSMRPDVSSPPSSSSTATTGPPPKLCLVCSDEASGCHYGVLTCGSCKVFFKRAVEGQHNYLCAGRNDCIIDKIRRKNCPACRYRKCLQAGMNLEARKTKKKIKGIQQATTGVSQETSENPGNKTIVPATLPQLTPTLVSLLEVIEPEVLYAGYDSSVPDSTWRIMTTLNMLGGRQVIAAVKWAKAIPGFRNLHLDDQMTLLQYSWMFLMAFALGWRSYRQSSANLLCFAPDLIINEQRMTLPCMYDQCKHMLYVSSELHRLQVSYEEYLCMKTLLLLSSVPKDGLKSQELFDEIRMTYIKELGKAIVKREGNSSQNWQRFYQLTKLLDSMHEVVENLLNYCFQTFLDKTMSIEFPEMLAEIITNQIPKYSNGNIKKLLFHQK

[9] = Apparent permeability across apical to basolateral side in human Caco-2 cells at 10 uM incubated for 2 hrs; assay type: ADME, cell-based; settings: caco-2, 2 h
Homo sapiens [10] = species on record: Homo sapiens; experiment: Selectivity index, ratio of EC20 for stabilization of fluorescently-labeled human GR_pT524 peptide/human 14-3-3 zeta expressed in Escherichia coli BL21 (DE3)STAR competent cells protein-protein interaction to EC20 for stabilization of fluorescently-labeled human ER_pT594 peptide/human 14-3-3 zeta expressed in Escherichia coli BL21 (DE3)STAR competent cells protein-protein interaction

Row | Compound | fold change (FC) (Homo sapiens [3]) | EC20 (Homo sapiens [1]) | Activity (Homo sapiens [4]) | fold change (FC) (Homo sapiens [6]) | EC20 (Homo sapiens [7]) | other results
1 | C=CC(C)(C)OC[C@H]1O[C@H](O[C@@H]2C3=C([C@H](C)COC(C)=O)C[C@H](O)[C@]3(C)/C=C3/[C@@H](COC)CC[C@H]3[C@@H](C)[C@H]2O)[C@H](O)[C@@H](O)[C@@H]1O | – | – | – | – | – | Activity (Homo sapiens [1]): inactive; Activity (Homo sapiens [2]): inactive
2 | O=C(C1=C(O)C(=O)N(c2ccc(O)c(C(=O)O)c2)[C@H]1c1ccc([N+](=O)[O-])cc1)c1ccccc1 | 1.2 | 162 µM | inactive | – | – | –
3 | Nc1ccc(C2C(C(=O)c3ccccc3)=C(O)C(=O)N2c2ccc(O)c(C(=O)O)c2)cc1 (stereo not drawn) | – | – | inactive | – | – | Activity (Homo sapiens [5]): inactive
4 | O=C(C1=C(O)C(=O)N(c2ccc(O)c(C(=O)O)c2)C1c1ccc2c(c1)COC2=O)c1ccccc1 (stereo not drawn) | 1.2 | 150 µM | – | 1.6 | 63 µM | –
5 | O=C(O)c1cc(N2C(=O)C(O)=C(Cc3ccccc3)C2c2ccc([N+](=O)[O-])cc2)ccc1O (stereo not drawn) | 1.3 | 82 µM | – | 1.2 | 175 µM | –
6 | O=C(C1=C(O)C(=O)N(c2ccc(O)c(C(=O)O)c2)[C@H]1c1ccc([N+](=O)[O-])cc1)c1ccc(Cl)cc1 | – | 126 µM | inactive | – | – | –
7 | O=C(O)c1cc(N2C(=O)C(O)=C(c3ccccc3)C2c2ccc([N+](=O)[O-])cc2)ccc1O (racemic) | 1.4 | 45 µM | inactive | – | – | –
8 | O=C(O)c1cc(N2C(=O)C(O)=C(c3ccccc3)C2c2ccc([N+](=O)[O-])cc2)ccc1O (single isomer, unassigned; (-)) | 1.5 | 40 µM | inactive | – | – | –
9 | O=C(C1=C(O)C(=O)N(c2ccc(O)c(C(=O)O)c2)C1c1ccccc1)c1ccccc1 (stereo not drawn) | – | – | inactive | – | – | Activity (Homo sapiens [5]): inactive
10 | O=C(O)c1cc(N2C(=O)C(O)=C(c3ccccc3)C2c2ccc([N+](=O)[O-])cc2)ccc1O (single isomer, unassigned; (+)) | – | – | inactive | – | – | –
11 | O=C(C1=C(O)C(=O)N(c2ccc(O)c(C(=O)O)c2)C1c1ccc([N+](=O)[O-])cc1)c1ccc(Cl)cc1 (racemic) | – | 42 µM | – | – | – | Activity [8]: inactive
12 | O=C(C1=C(O)C(=O)N(c2ccccc2O)C1c1ccc([N+](=O)[O-])cc1)c1ccccc1 (stereo not drawn) | – | – | – | 1.4 | 75 µM | Activity (Homo sapiens [5]): inactive; Papp [9]: 0.25 10^-6 cm/s
13 | O=C(C1=C(O)C(=O)N(c2ccc(O)c(C(=O)O)c2)C1c1ccc([N+](=O)[O-])cc1)c1cccc(OC(F)F)c1 (stereo not drawn) | – | – | inactive | – | – | Activity (Homo sapiens [5]): inactive
14 | O=C(C1=C(O)C(=O)N(c2ccc(O)c(C(=O)O)c2)C1c1ccc([N+](=O)[O-])cc1)c1ccccc1 (stereo not drawn) | 1.4 | 63 µM | – | 1.9 | 28 µM | Ratio (Homo sapiens [10]): 2; Papp [9]: 0.047 10^-6 cm/s
15 | O=C(C1=C(O)C(=O)N(c2ccc(O)c(C(=O)O)c2)[C@@H]1c1ccc([N+](=O)[O-])cc1)c1ccc(Cl)cc1 | – | 30 µM | – | – | – | –
16 | O=C(O)c1cc(N2C(=O)C(O)=C(C(=O)c3ccccc3Cl)C2c2ccc([N+](=O)[O-])cc2)ccc1O (stereo not drawn) | 1.2 | 96 µM | – | 1.4 | 73 µM | –
17 | O=C(C1=C(O)C(=O)N(c2ccc(O)cc2)C1c1ccc([N+](=O)[O-])cc1)c1ccccc1 (stereo not drawn) | – | – | – | 1.6 | 87 µM | Activity (Homo sapiens [5]): inactive; Papp [9]: 0.13 10^-6 cm/s
18 | O=C(C1=C(O)C(=O)N(c2ccc(O)c(C(=O)O)c2)[C@@H]1c1ccc([N+](=O)[O-])cc1)c1ccccc1 | 1.6 | 32 µM | – | 2.3 | 15 µM | –
